A short description of this data set: Toxicity liver stage against HepG2, at 10uM. The class given is cell-based. Details: test concentration 10 uM, cell line HepG2-A16-CD81EGFP. Particulars: human, HepG2-A16-CD81EGFP cells; read-out: INHIBITION
In outline: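 Uninfected HepG2-A16-CD81EGFP cells, 3 × 10^3 per well, 1536-well, plated on prespotted compound at 10 μM final, parasite-free screening media added to match infected plates; puromycin 10 μM positive, DMSO 0.5% negative; run in parallel with 48 h PbLuc assay at 37 °C, 5% CO2; viability by CellTiter-Glo luminescence, normalized to controls.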
As for `c1ccc(-c2cc(CN3C[C@H]4CC[C@@H](C3)N(CC3CCC3)C4)on2)cc1`, the cytotoxicity at 10 µM was found to be 3.27%.

Regarding `CCNC(=O)[C@@H]1C[C@@H](N)CN1Cc1ccc(-c2ccccc2C#N)o1`, the cytotoxicity at 10 µM was -50.1%.

Consider `CCc1ncc2c(n1)CN(CC(=O)Nc1ccncc1)CC2`, for which the cytotoxicity at 10 µM amounted to 0.0264%.

As to `CO[C@H]1CCN(S(=O)(=O)c2cn(C)cn2)[C@H]1Cc1ccncc1`, the cytotoxicity at 10 µM was determined as 9.43%.

On to `CCC(O)CN1CCN(C(=O)c2sccc2C(C)C)CC1` (stereo not given), for which the cytotoxicity at 10 µM amounted to 6.89%.

For the molecule `CCC(CC)n1nc(C)cc1NC(=O)C1CCCO1` (stereo not given), the cytotoxicity at 10 µM was -0.951%.

Take `CCN1CCN(c2ccc(F)cc2C(C)NCc2ccccn2)CC1` (stereo not given): the cytotoxicity at 10 µM is 7.96%.

Take `O=C(CCC1CCCO1)NCCN1CCCCC1` (stereo not given): the cytotoxicity at 10 µM was -3.79%.

In the case of `COc1cc(F)c(S(=O)(=O)NCc2ccnc(N(C)C)n2)cc1OC`, the cytotoxicity at 10 µM is -147%.

In the case of `CN1CC(C(=O)N(C)Cc2cc(-c3cccnc3)no2)NC1=O` (stereo not given), the cytotoxicity at 10 µM was -3.08%.

Consider `CN(C)c1ncccc1CNc1cc(N2CCCC2CO)ncn1` (stereo not given), for which the cytotoxicity at 10 µM is -8.48%.

For `O=C(NCC1(C(=O)O)CCC1)c1nnn(-c2ccc(F)cc2)c1C1CC1`, the cytotoxicity at 10 µM is -14.8%.

For `COc1cccc(-c2cc(C(=O)N3N=C(C)CC3(O)C(F)(F)F)[nH]n2)c1` (stereo not given), the cytotoxicity at 10 µM stood at 5.97%.

Regarding `CCC(C)N1C(=O)c2ccc(C(=O)NCCc3c[nH]cn3)cc2C1=O` (stereo not given), the cytotoxicity at 10 µM was -8.64%.

Regarding `Cc1nc(C2CCCN(C(=O)c3c(C)nn4cccnc34)C2)no1` (stereo not given), the cytotoxicity at 10 µM was -7.62%.

Consider `CNc1ccnc(N2CC[C@@](O)(C3CCOCC3)[C@H](C)C2)n1`, for which the cytotoxicity at 10 µM was 8.64%.

As to `CCSc1cc(C(=O)NCCC(=O)N(C)C)ccn1`, the cytotoxicity at 10 µM is -5.41%.

For `CS(=O)(=O)N1CCC[C@H]1c1ncnn1-c1ccc2c(c1)OCO2`, the cytotoxicity at 10 µM is -12.8%.

`Cc1nc(CN2CCC(N(C)Cc3nnc(C4CC4)n3C)C2)cs1` (stereo not given): the cytotoxicity at 10 µM is -10.7%.

On to `CCc1nc(N2CCC3(CC2)OCCCC3O)ncc1C` (stereo not given), for which the cytotoxicity at 10 µM is 7.41%.

Turning to `Cc1nn(C)cc1S(=O)(=O)N[C@@H]1CC[C@@H](n2ccnc2C)[C@@H]1O`, the cytotoxicity at 10 µM was -3.43%.

With `CC(NC(=O)NCCCn1cncn1)c1ccc2c(c1)CC(=O)N2` (stereo not given), the cytotoxicity at 10 µM is -8.01%.

Turning to `COCCNC(=O)Cn1cc(NC(=O)c2cc(Cl)c(Cl)n2C)cn1`, the cytotoxicity at 10 µM is -4.01%.

Take `c1cc(N2CCCC2c2cnccn2)ncn1` (stereo not given): the cytotoxicity at 10 µM was -22.4%.

Consider `CCn1nc(C)cc1C(=O)N1C[C@@H]2C[C@@H](c3nc(C)cs3)O[C@@H]2C1`, for which the cytotoxicity at 10 µM is 3.39%.

For the molecule `Cc1ccc(-c2cc(C(=O)NCCN3CCOCC3)n[nH]2)s1`, the cytotoxicity at 10 µM is -6.45%.

As to `CC(c1nc(C2CC2)no1)N1CCN(CC(=O)N2CCOCC2)CC1` (stereo not given), the cytotoxicity at 10 µM turned out to be 6.75%.

With `CC(C)CN1CCC(NCCNc2cccnc2)CC1`, the cytotoxicity at 10 µM was -5.25%.

As for `N#CCSCCCN1CCN(C(=O)c2cccc(Cl)c2)CC1`, the cytotoxicity at 10 µM is -161%.

`Cn1ncnc1-c1ccnc(NCc2ccccn2)n1`: the cytotoxicity at 10 µM is -2.46%.

`Cn1cc(CN2CCCN(C(=O)c3ccccn3)CC2)cn1`: the cytotoxicity at 10 µM is -0.514%.

Take `CN(Cc1ccon1)C(=O)C1CC(=O)N(Cc2ccncc2)C1` (stereo not given): the cytotoxicity at 10 µM is -0.368%.

Consider `CC(C)OC(=O)N1CCCC(c2nccn2Cc2ccncc2)C1` (stereo not given), for which the cytotoxicity at 10 µM is 4.56%.

As to `Cc1cnn(Cc2cc(F)ccc2F)c1NC(=O)C1COCCO1` (stereo not given), the cytotoxicity at 10 µM amounted to 21.5%.

For `CN1CC(c2cc(O)nc(NCc3ccc(Cl)cc3)n2)CC1=O` (stereo not given), the cytotoxicity at 10 µM is -9.54%.

Regarding `Cn1ccnc1CN1C[C@@H]2OCCN(c3ncccn3)[C@@H]2C1`, the cytotoxicity at 10 µM was -73%.

With `COc1ccccc1OCC(=O)Nc1ncccc1Cl`, the cytotoxicity at 10 µM is -3.61%.

Turning to `Cc1nc(C)n(C2CCCN(C(=O)CCCn3ccnc3)C2)n1` (stereo not given), the cytotoxicity at 10 µM is 2.24%.

As to `Cc1ccc(C(=O)N2CCN(C)C3(CCC(=O)N(C)CC3)C2)c(F)c1` (stereo not given), the cytotoxicity at 10 µM was -1.68%.

As for `COc1ccc2c(c1)C(=O)N(C)C1(CCN(CC=C(C)C)CC1)N2`, the cytotoxicity at 10 µM is 3.31%.

Take `Cc1cc(F)ccc1C(=O)N1C[C@@H]2COC[C@]2(COCC2CC2)C1`: the cytotoxicity at 10 µM is -146%.

Consider `CCNC(=O)NC(=O)CNC(C)(C)c1ccc2c(c1)OCO2`, for which the cytotoxicity at 10 µM was -8.58%.

Consider `Cc1cnn(CC2CN(C=C3NN=C(c4occc4C)O3)CCO2)c1` (stereo not given), for which the cytotoxicity at 10 µM was -2.9%.

For the molecule `COCc1noc(CN2C(=O)OC[C@@H]2C(C)C)n1`, the cytotoxicity at 10 µM is -11.8%.

As to `CC(C)Cc1cc(NC(=O)c2ccc(=O)[nH]n2)n(C)n1`, the cytotoxicity at 10 µM is -10.1%.

Take `CCN(CC(C)C#N)C(=O)c1cccc(COc2ccc(C)nc2)c1` (stereo not given): the cytotoxicity at 10 µM turned out to be 5.8%.

With `COc1cc(S(=O)(=O)N2CCCc3ccccc32)cc(C(=O)O)c1OC`, the cytotoxicity at 10 µM is 1.8%.

As to `CCc1ncc2c(n1)CN(Cc1nc(-c3cccnc3)no1)CC2`, the cytotoxicity at 10 µM is -1.62%.

Regarding `O=C(CN1C=Nc2ccccc2S1(=O)=O)NCCCc1ccccc1`, the cytotoxicity at 10 µM is -3.54%.

As to `CCn1cc(CN2CCCN(C(=O)c3ccc(C)o3)CC2)cn1`, the cytotoxicity at 10 µM is -13.9%.

For `CN(C)C(=O)N1CCOCC2(CCN(c3ccccn3)C2)C1` (stereo not given), the cytotoxicity at 10 µM is 1.6%.

In the case of `Cc1noc(C)c1CN1C[C@@H]2OCCN(Cc3cnn(C)c3)[C@@H]2C1`, the cytotoxicity at 10 µM is -139%.

As to `CC(C)SCC(=O)N1CCCn2nc(C(=O)Nc3ccccc3)cc2C1`, the cytotoxicity at 10 µM is 3.19%.

`Cc1nc(-c2cccnc2)ncc1C(=O)N1CCCC(N(C)C)CC1` (stereo not given): the cytotoxicity at 10 µM stood at 9.81%.

On to `CC(C)Cn1cncc1CNC1CCSCC1`, for which the cytotoxicity at 10 µM was -4.11%.

Turning to `CCc1n[nH]c(C2CN(Cc3nnc(C4CC4)o3)CCO2)n1` (stereo not given), the cytotoxicity at 10 µM was -14.3%.

As for `CCS(=O)(=O)N1CCCC2(COCCN(c3nnc(C)o3)C2)C1` (stereo not given), the cytotoxicity at 10 µM was 8.88%.

On to `CNC(=O)C1CN(Cc2cc(C)on2)CCN(C2CCOCC2)C1` (stereo not given), for which the cytotoxicity at 10 µM came to 9.81%.

On to `O=C(c1ccc2c(c1)OCO2)N1CCC[C@]2(C[C@H](OCC3CC3)CO2)C1`, for which the cytotoxicity at 10 µM was found to be 2.34%.

Consider `CC(C)C(=O)NC1CCN(c2cccc(OC(F)(F)F)c2)C1=O` (stereo not given), for which the cytotoxicity at 10 µM is -4.13%.

Turning to `CC(C)n1nc(CN2CCCC2=O)c2c1CN(C(=O)c1ccno1)C2`, the cytotoxicity at 10 µM was determined as 3.39%.

For `CCSCCC(=O)NCCn1nc2ccccn2c1=O`, the cytotoxicity at 10 µM is -9.53%.

Turning to `CN(C)c1ccccc1C(=O)N1CCOC2(CNCCOC2)C1` (stereo not given), the cytotoxicity at 10 µM was -1.08%.

`CCn1ncc2c1CCCC2NCc1cccc2c1OCO2` (stereo not given): the cytotoxicity at 10 µM was -6.43%.

For `COc1ccc(C)cc1C(C)NCc1cccn1C` (stereo not given), the cytotoxicity at 10 µM was -5.89%.

`Cc1nc(CNC(=O)c2cc(COc3ccccc3F)[nH]n2)n[nH]1`: the cytotoxicity at 10 µM was -7.42%.

`Cc1cccc(CN2C[C@@H]3CN(C(=O)c4conc4C)C[C@@H]3C2=O)c1`: the cytotoxicity at 10 µM turned out to be 2.66%.

In the case of `Cc1ccc(N2CC[C@H](OCC3CC3)[C@@H]2Cc2ccncc2)nn1`, the cytotoxicity at 10 µM stood at 8.13%.

In the case of `Cc1ccc(C(=O)O)cc1CNC(=O)CN1CC(C)(C)[C@@](C)(O)C1`, the cytotoxicity at 10 µM was -6.03%.

On to `O=C(Nc1ccccc1)[C@H]1O[C@H](CCN2CCCCC2)CC[C@@H]1O`, for which the cytotoxicity at 10 µM is -1.36%.

Regarding `Cc1nnc(CN(C)CC2CCCN2c2cccnn2)o1` (stereo not given), the cytotoxicity at 10 µM was -0.514%.

In the case of `Cc1ccc(CNC(c2ccccc2)c2nccn2C)cc1` (stereo not given), the cytotoxicity at 10 µM was -6.3%.

`Cc1cc(C2NC(=O)CN2Cc2ccc(Br)cc2)cc(C)c1O` (stereo not given): the cytotoxicity at 10 µM stood at 4.12%.

As to `CCn1nc(C)cc1C(=O)N1CCC(Nc2ccc(C)nn2)CC1`, the cytotoxicity at 10 µM is -4.32%.

Turning to `C[C@H]1C[C@H]2CN(S(=O)(=O)c3ccc(F)cc3)CC[C@H]2O1`, the cytotoxicity at 10 µM was 1.79%.

`O=C1CC2(CCN(Cc3ccco3)C2)CN1c1ccc2c(c1)OCO2` (stereo not given): the cytotoxicity at 10 µM was -75.9%.

In the case of `CC(C)NC(=O)N1CCC2(CC(C(=O)NCc3cccnc3)=NO2)C1` (stereo not given), the cytotoxicity at 10 µM was -0.8%.

For `c1cncc(COCC2CNCc3nccn3C2)c1` (stereo not given), the cytotoxicity at 10 µM worked out at 14.2%.

As to `COCc1cncc2c1CCN(Cc1cccs1)C2`, the cytotoxicity at 10 µM was -0.95%.

In the case of `CC(=O)c1ccc(NC(=O)N[C@H](C(=O)O)C(C)C)cc1`, the cytotoxicity at 10 µM was -14.8%.

With `O=C(CSc1nncs1)N1CCN(Cc2ccc(Cl)cc2)CC1`, the cytotoxicity at 10 µM is 21.9%.

On to `c1ncn(CC2CN(CC3CCCCC3)CCO2)n1` (stereo not given), for which the cytotoxicity at 10 µM was -14.8%.

For the molecule `CO[C@H]1CN(C(=O)c2ccccn2)[C@@H]2CCCO[C@H]12`, the cytotoxicity at 10 µM amounted to 3.52%.

For the molecule `CCC[C@H]1CN(S(C)(=O)=O)C[C@@H]1NC(=O)COC(C)C`, the cytotoxicity at 10 µM is -1.09%.

On to `COC(=O)c1sccc1S(=O)(=O)NCC1(O)CCOc2ccccc21` (stereo not given), for which the cytotoxicity at 10 µM was -10.9%.

Regarding `CCc1c(C(=O)NC2CCS(=O)(=O)C2)cnn1-c1ccc(F)cc1` (stereo not given), the cytotoxicity at 10 µM was -6.31%.

On to `CC(C)n1ccnc1CN1CCCN(C(=O)CC2CCCO2)CC1` (stereo not given), for which the cytotoxicity at 10 µM was -12.8%.

For the molecule `Cc1c[nH]cc1C(=O)N1CCN(CCc2cccs2)CC1`, the cytotoxicity at 10 µM is -6.8%.

As for `CCc1c(C(=O)O)nnn1-c1ccc(C)cc1C`, the cytotoxicity at 10 µM is -5.11%.

`Cc1ccc(CN2CCc3ncnc(-c4ccc(F)cc4)c3CC2)o1`: the cytotoxicity at 10 µM was -9.49%.

In the case of `COc1ccc(N2CCN(CC(O)c3cc(C)ccc3C)CC2)cc1` (stereo not given), the cytotoxicity at 10 µM came to 7.25%.

Consider `CCC(CC)C(=O)Nc1ccc2oc(=O)n(CCN(C)C)c2c1`, for which the cytotoxicity at 10 µM was -13.7%.

`CS(=O)(=O)NC[C@]12COC[C@H]1CN(C(=O)CC1CCCC1)C2`: the cytotoxicity at 10 µM is -101%.

As for `NCc1cn(-c2ccccc2C(=O)NCc2ccccc2Cl)cn1`, the cytotoxicity at 10 µM was -9.94%.

For `CC(C)c1nccc([C@@H]2C[C@@H]3CCN(Cc4ccco4)C[C@H]3O2)n1`, the cytotoxicity at 10 µM came to 1.1%.

The values are drawn from ChEMBL document CHEMBL4513216, “Probing the Open Global Health Chemical Diversity Library for Multistage-Active Starting Points for Next-Generation Antimalarials” (ACS Infect Dis, 2020).
